{
  "source": "ChEMBL document CHEMBL1124474",
  "about": "“7-[3-(4-acetyl-3-methoxy-2-propylphenoxy)propoxy]-3,4-dihydro-8- propyl-2H-1-benzopyran-2-carboxylic acid: an orally active selective leukotriene B4 receptor antagonist” (J Med Chem, 1989)",
  "key": {"[1]": {"organism": "Homo sapiens", "assay": "Inhibition of human neutrophil leukotriene B4 induced neutrophil chemotaxis at 10e-5 M compound concentration; NA = not active", "assay_type": "functional", "how_it_was_run": "(§1)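 Human neutrophils isolated from citrated peripheral blood by 5% dextran sedimentation, Histopaque centrifugation and hypotonic erythrocyte lysis. 3×10^6 cells/mL in HEPES-buffered HBSS in upper well of modified Boyden chamber; lower well, across polycarbonate membrane, held HBSS or 3×10^-8 M LTB4 ± compound. 90 min, 37 °C; lower-well cells lysed, nuclei counted (Coulter); % inhibition after subtracting mean HBSS random migration.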"}, "[2]": {"organism": "Homo sapiens", "assay": "Inhibition of human neutrophil leukotriene B4 induced neutrophil degranulation at 10e-5 M compound concentration; NA = not active", "assay_type": "functional", "how_it_was_run": "(§2)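 Human neutrophils (3×10^6 in 1 mL HBSS) preincubated with cytochalasin B (5 µg) 5 min at 37 °C, then compound 7 min, then stimulated 2-20 min with LTB4 5×10^-8 M. Degranulation read as myeloperoxidase released into medium; pellets sonicated in phosphate buffer with 0.4% Triton X-100, supernatants brought to 0.4% Triton, both assayed.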"}, "[3]": {"organism": "Bos taurus", "assay": "Inhibition of bovine heart phosphodiesterase at 50 uM (no inhibition)"}, "[4]": {"tested_on": "Cavia porcellus", "assay": "Topical effective dose when coapplied with phorbol ester (PMA) was assessed by ear weight as a reflection of edema", "assay_type": "functional"}, "[5]": {"organism": "Homo sapiens", "assay": "Inhibition of human neutrophil leukotriene B4 induced neutrophil degranulation", "assay_type": "functional", "how_it_was_run": "as §2"}, "[6]": {"tested_on": "Homo sapiens", "assay": "Blood plasma levels of compound after 40 mg/kg oral dose of compound at 12 hr", "assay_type": "functional, organism-based", "design": "dose 40 mg/kg", "how_it_was_run": "(§3)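 Single 40 mg/kg oral dose; blood plasma drug level sampled at 1 h and 12 h after dosing.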"}, "[7]": {"organism": "Homo sapiens", "assay": "Inhibition of human neutrophil leukotriene B4 induced neutrophil chemotaxis", "assay_type": "functional", "how_it_was_run": "as §1"}, "[8]": {"tested_on": "Homo sapiens", "assay": "Blood plasma levels of compound after 40 mg/kg oral dose of compound at 1 hr", "assay_type": "functional, organism-based", "design": "dose 40 mg/kg", "how_it_was_run": "as §3"}, "[9]": {"molecular_target": "T1, Cysteinyl leukotriene receptor 1 (Cavia porcellus) (UniProt Q2NNR5)", "T1 sequence (whole entry)": "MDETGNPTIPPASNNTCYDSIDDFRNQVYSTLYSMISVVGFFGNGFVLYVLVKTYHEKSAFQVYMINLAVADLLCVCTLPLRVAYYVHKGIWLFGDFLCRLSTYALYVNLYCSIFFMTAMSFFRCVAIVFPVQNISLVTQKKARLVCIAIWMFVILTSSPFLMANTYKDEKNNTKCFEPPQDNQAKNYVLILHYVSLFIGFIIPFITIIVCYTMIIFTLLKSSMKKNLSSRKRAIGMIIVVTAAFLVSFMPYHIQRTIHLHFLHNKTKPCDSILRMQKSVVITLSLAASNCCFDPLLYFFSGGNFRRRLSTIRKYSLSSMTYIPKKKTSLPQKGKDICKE", "assay": "Inhibition of binding to the leukotriene D4 receptor at 1*10e-5 M concentration", "how_it_was_run": "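Competition binding at LTD4 receptor: protein adjusted to about 0.1 nM receptor with 1 nM [3H]LTD4, 30 min at 24 °C; bound and free ligand separated by filtration. Compound tested at 1×10^-5 M.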"}},
  "note": "Active and inactive are the calls of the source. No cut-off for these calls is given here.",
  "data": [
    {"smiles": "CCCc1c(OCCCOc2ccc3c(c2CCC)OC(C(=O)O)CC3)ccc(C(C)=O)c1O", "note": "(centres undefined)", "values": [
      {"measurement": "Activity", "setting": "[1]", "value": "inactive"},
      {"measurement": "Activity", "setting": "[2]", "value": "inactive"}
    ]},
    {"smiles": "CCCc1c(OCCCOc2ccc(C(C)=O)c(OC)c2CCC)ccc2c1OC(C(=O)O)CC2", "note": "(centres undefined) [SC-41390]", "values": [
      {"measurement": "inhibition", "setting": "[3]", "value": "inactive"},
      {"measurement": "ED50", "setting": "[4]", "value": 4.1, "unit": "uM ear-1"},
      {"measurement": "IC50", "setting": "[5]", "value": 1000, "unit": "nM"},
      {"measurement": "Plasma level", "setting": "[6]", "value": 12, "unit": "µg/mL"},
      {"measurement": "IC50", "setting": "[7]", "value": 2000, "unit": "nM"},
      {"measurement": "Plasma level", "setting": "[8]", "value": 7, "unit": "µg/mL"},
      {"measurement": "inhibition", "setting": "[9]", "value": 4, "unit": "%"}
    ]}
  ]
}
